Data taken from ChEMBL document CHEMBL4219151, “Piperidinyl Ureas Chemically Control Defective in Cullin Neddylation 1 (DCN1)-Mediated Cullin Neddylation” (J Med Chem, 2018).
pEC50, pIC50, pKd: −log10 of the molar value. ≈ marks a conversion by molar mass, not a printed value. Calls of active or inactive are those of the source. The calls are words filed in the database; no cut-off is given here.

How the values were obtained:
DCN1-like protein 1 [1] = molecular target: T1, DCN1-like protein 1 (Homo sapiens, UniProt Q96GG9)
BJ = test: Growth inhibition of human BJ cells; type: cell-based
In short: (§1)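 In vitro monolayer proliferation assay in BJ cells (normal fibroblasts lacking DCN1 amplification) and HCC95 cells (squamous cell carcinoma line carrying DCN1 amplification). EC50 is reported as mean ± standard deviation from at least one experiment run in triplicate. A ">" value means less than 50% growth inhibition at the highest concentration tested.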

[2] = Solubility of the compound at pH 7.4 after 18 hrs by UV-spectroscopy; type: physicochemical; settings: buffer
In short: (§2)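 Measured in triplicate within at least one experiment; values reported as mean ± standard deviation.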

DCN1-like protein 1 [3] = molecular target: T1, DCN1-like protein 1; test: Inhibition of human DCN1-mediated cullin neddylation assessed as reduction in transfer of fluorescein-5-maleimide-tagged NEDD8 from N-terminally acetylated human UBE2M to CUL2-CTD measured for 10 sec by pulse-chase assay
HCC95 = test: Growth inhibition of human HCC95 cells; type: functional, cell-based
In short: as §1

[4] = Permeability of the compound at 10 uM by PAMPA; type: ADME; settings: for Papp at 10 µM: PAMPA, read-out: permeability; for permeability: pampa, 10 µM
In short: as §2

DCN1-like protein 1 [5] = molecular target: T1, DCN1-like protein 1; test: Binding affinity biotinylated human GST-tagged DCN1 by ITC method
Homo sapiens = species: Homo sapiens; test: Inhibition of human RBX1-catalyzed CUL2(CTD) neddylation assessed as reduction in transfer of N-terminal cys-tagged NEDD8 from UBE2M to CUL2-CTD at 12.5 uM measured up to 6 mins by pulse-chase assay
In short: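 In vitro pulse-chase monitoring NEDD8 transfer from UBE2M to the CUL2 C-terminal domain, stimulated by DCN1 together with RBX1. The CUL2 domain stands in for cullins 1-5. The assay is a variation of a previously published pulse-chase format, also run against each of the five DCN family members.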

[6] = molecular target: T2, DCN1-like protein 3 (Homo sapiens) (UniProt Q8IWE4); test: Inhibition of human DCN3 stimulated N-terminal cys-tagged NEDD8 transfer from UBE2F to CUL2(CTD)-RBX1 at 10 uM measured up to 2 mins by pulse-chase assay
T2 sequence (whole entry): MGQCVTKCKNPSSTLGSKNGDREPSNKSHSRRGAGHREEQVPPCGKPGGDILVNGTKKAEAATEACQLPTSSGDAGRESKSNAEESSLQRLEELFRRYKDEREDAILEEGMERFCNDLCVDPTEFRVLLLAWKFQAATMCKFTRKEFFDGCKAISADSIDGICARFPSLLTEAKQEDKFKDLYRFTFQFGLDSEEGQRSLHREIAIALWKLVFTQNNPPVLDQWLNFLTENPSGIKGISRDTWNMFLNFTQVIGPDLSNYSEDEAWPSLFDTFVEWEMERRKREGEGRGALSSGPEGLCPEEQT

[7] = molecular target: NEDD8 activating enzyme (Homo sapiens) (UniProt Q8TBC4+Q13564); test: Inhibition of human NAE1-UBA3 E1 activating enzyme assessed as reduction in CUL3 neddylation by measuring inhibition of UBE2M thiol-ester formation at 50 uM up to 60 mins by pulse-chase assay; type: protein-complex assay
[8] = molecular target: T2, DCN1-like protein 3 (Homo sapiens); test: Inhibition of human DCN3-mediated cullin neddylation assessed as reduction in transfer of fluorescein-5-maleimide-tagged NEDD8 from N-terminally acetylated human UBE2M to CUL2-CTD at 50 uM measured for 2 mins by pulse-chase assay
[9] = molecular target: T3, DCN1-like protein 5 (Homo sapiens) (UniProt Q9BTE7); test: Inhibition of human DCN5-mediated cullin neddylation assessed as reduction in transfer of fluorescein-5-maleimide-tagged NEDD8 from N-terminally acetylated human UBE2M to CUL2-CTD at 50 uM measured for 1 min by pulse-chase assay
T3 sequence (whole entry): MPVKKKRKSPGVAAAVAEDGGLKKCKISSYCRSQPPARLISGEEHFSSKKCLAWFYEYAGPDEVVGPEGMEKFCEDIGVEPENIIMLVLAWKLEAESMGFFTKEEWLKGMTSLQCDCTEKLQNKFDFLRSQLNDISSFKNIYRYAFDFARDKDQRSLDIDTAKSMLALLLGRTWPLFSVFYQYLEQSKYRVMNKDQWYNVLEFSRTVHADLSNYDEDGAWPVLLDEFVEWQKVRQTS

[10] = molecular target: T4, DCN1-like protein 4 (Homo sapiens) (UniProt Q92564); test: Inhibition of human DCN4-mediated cullin neddylation assessed as reduction in transfer of fluorescein-5-maleimide-tagged NEDD8 from N-terminally acetylated human UBE2M to CUL2-CTD at 50 uM measured for 1 min by pulse-chase assay
T4 sequence (whole entry): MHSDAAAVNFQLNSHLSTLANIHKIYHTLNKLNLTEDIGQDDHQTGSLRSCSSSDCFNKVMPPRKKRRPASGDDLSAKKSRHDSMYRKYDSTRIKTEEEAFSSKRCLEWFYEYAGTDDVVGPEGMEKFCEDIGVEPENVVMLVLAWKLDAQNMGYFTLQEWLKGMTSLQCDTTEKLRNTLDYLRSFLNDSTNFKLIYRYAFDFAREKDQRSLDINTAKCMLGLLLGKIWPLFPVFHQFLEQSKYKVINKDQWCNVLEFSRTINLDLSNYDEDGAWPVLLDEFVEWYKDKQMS

[11] = molecular target: DCN1-like protein 2 (Homo sapiens) (UniProt Q6PH85); test: Inhibition of human DCN2-mediated cullin neddylation assessed as reduction in transfer of fluorescein-5-maleimide-tagged NEDD8 from N-terminally acetylated human UBE2M to CUL2-CTD at 12.5 and 50 uM measured for 10 sec by pulse-chase assay
DCN1-like protein 2 (Homo sapiens), sequence (Q6PH85 whole entry): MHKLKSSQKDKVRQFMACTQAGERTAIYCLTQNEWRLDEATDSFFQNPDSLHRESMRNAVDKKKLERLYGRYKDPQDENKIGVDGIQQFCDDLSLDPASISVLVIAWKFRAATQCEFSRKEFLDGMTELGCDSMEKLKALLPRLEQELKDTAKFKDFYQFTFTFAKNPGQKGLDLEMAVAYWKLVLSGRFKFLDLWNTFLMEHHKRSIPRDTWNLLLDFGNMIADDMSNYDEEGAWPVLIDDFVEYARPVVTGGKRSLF

T1 sequence (Q96GG9 whole entry): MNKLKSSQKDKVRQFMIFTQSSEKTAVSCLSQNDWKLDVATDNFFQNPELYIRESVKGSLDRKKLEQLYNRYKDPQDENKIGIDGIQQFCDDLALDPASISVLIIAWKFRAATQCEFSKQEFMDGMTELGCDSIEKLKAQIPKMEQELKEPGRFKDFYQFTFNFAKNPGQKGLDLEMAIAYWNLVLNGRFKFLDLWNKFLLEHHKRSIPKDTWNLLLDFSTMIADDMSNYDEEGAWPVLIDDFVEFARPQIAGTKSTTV

| Compound | pIC50 (DCN1-like protein 1 [1]) | pEC50 (BJ) | solubility at 18 h [2] | pEC50 (DCN1-like protein 1 [3]) | pEC50 (HCC95) | Papp at 10 µM [4] | other results |
| --- | --- | --- | --- | --- | --- | --- | --- |
| CCCCN1CCC(N(Cc2ccc3c(c2)OCO3)C(=O)Nc2cccc(C(F)(F)F)c2)CC1 | 6.44 | < 4.40 | 71 µM (≈ 33.9 µg/mL) | 6.96 | 4.34 | > 2200 ×10⁻⁶ cm/s |  |
| O=C(Nc1cccc(C(F)(F)F)c1)NC1CCN(Cc2ccccc2)CC1 |  | < 4.62 | 32 µM (≈ 12.1 µg/mL) |  | < 4.49 | 670 ×10⁻⁶ cm/s |  |
| CCCN1CCC(N(Cc2ccco2)C(=O)Nc2cccc(C(F)(F)F)c2)CC1 | 6.12 | < 4.64 | 69 µM (≈ 28.3 µg/mL) | 6.24 | < 4.64 | > 2200 ×10⁻⁶ cm/s | pKd (DCN1-like protein 1 [5]): 6.15 |
| CCCCN1CCC(N(Cc2ccccc2)C(=O)Nc2cccc(C(F)(F)F)c2)CC1 | 6.59 | < 4.40 | 70 µM (≈ 30.3 µg/mL) | 6.85 | < 4.40 | > 2200 ×10⁻⁶ cm/s | inhibition (Homo sapiens): inactive; inhibition [6]: inactive; inhibition [7]: inactive; pKd (DCN1-like protein 1 [5]): 6.15 |
| CCCN1CCC(N(Cc2ccc3c(c2)OCO3)C(=O)Nc2cccc(C(F)(F)F)c2)CC1 |  | < 4.64 | 66 µM (≈ 30.6 µg/mL) |  | < 4.40 | > 2200 ×10⁻⁶ cm/s |  |
| CCCN1CCC(N(Cc2cccnc2)C(=O)Nc2cccc(C(F)(F)F)c2)CC1 |  | < 4.64 | < 0.1 µM |  | < 4.64 |  | permeability [4]: 1300 ×10⁻⁶ cm/s |
| CCCN1CCC(N(Cc2ccccc2)C(=O)Nc2cccc(C(F)(F)F)c2)CC1 | 6.09 | < 4.64 | 39 µM (≈ 16.4 µg/mL) | 6.40 | < 4.40 |  | permeability [4]: 1800 ×10⁻⁶ cm/s; pKd (DCN1-like protein 1 [5]): 6.07 |
| CCCN1CCC(N(Cc2cc(F)cc(C(F)(F)F)c2)C(=O)Nc2cccc(C(F)(F)F)c2)CC1 | 6.00 | < 4.64 | 37 µM (≈ 18.7 µg/mL) | 6.74 | 4.68 | > 2200 ×10⁻⁶ cm/s | inhibition (Homo sapiens): inactive |
| CCCC(C)N1CCC(N(Cc2ccccc2)C(=O)Nc2cccc(C(F)(F)F)c2)CC1 (centres undefined) | 7.21 | < 4.40 | 57 µM (≈ 25.5 µg/mL) | 7.10 | 4.33 |  | inhibition (Homo sapiens): inactive; inhibition [6]: inactive; inhibition [8]: inactive; inhibition [9]: inactive; permeability [4]: 1400 ×10⁻⁶ cm/s; inhibition [10]: inactive; inhibition [7]: inactive; inhibition [11]: Active; pKd (DCN1-like protein 1 [5]): 6.85 |
| Cc1cccc(CN2CCC(NC(=O)Nc3cccc(C(F)(F)F)c3)CC2)c1 | 5.18 |  | 35 µM (≈ 13.7 µg/mL) |  |  | > 2200 ×10⁻⁶ cm/s |  |
| O=C(Nc1cccc(C(F)(F)F)c1)NC1CCN(Cc2ccc(F)cc2)CC1 | 4.85 |  | 19 µM (≈ 7.51 µg/mL) |  |  | > 2200 ×10⁻⁶ cm/s |  |
| CC(C)(C)N1CCC(N(Cc2ccc3c(c2)OCO3)C(=O)Nc2cccc(C(F)(F)F)c2)CC1 | 6.51 | < 4.40 | 75 µM (≈ 35.8 µg/mL) | 6.43 | < 4.40 | > 2200 ×10⁻⁶ cm/s | inhibition (Homo sapiens): inactive |
| O=C(Nc1cccc(C(F)(F)F)c1)N(Cc1ccccc1)C1CCN(Cc2ccc3c(c2)OCCO3)CC1 | 6.44 |  | 1 µM (≈ 0.526 µg/mL) |  |  | > 2200 ×10⁻⁶ cm/s |  |
| O=C(Nc1cccc(C(F)(F)F)c1)N(Cc1ccccc1)C1CCN(Cc2c[nH]cn2)CC1 | 5.23 |  | 110 µM (≈ 50.3 µg/mL) |  |  | 50 ×10⁻⁶ cm/s |  |
| CCCS(=O)(=O)N1CCC(N(Cc2ccccc2)C(=O)Nc2cccc(C(F)(F)F)c2)CC1 | 6.13 |  | 0.5 µM (≈ 0.242 µg/mL) |  |  | < 1 ×10⁻⁶ cm/s |  |
| CCCCN(C(=O)Nc1cccc(C(F)(F)F)c1)C1CCN(CCC)CC1 | 5.85 |  | 70 µM (≈ 27 µg/mL) |  |  | > 2200 ×10⁻⁶ cm/s |  |
| O=C(Nc1cccc(C(F)(F)F)c1)N(Cc1ccccc1)C1CCN(Cc2ccc3c(c2)OCO3)CC1 | 4.92 |  | < 0.1 µM |  |  | > 2200 ×10⁻⁶ cm/s |  |
| O=C(Nc1cccc(CN2CCOCC2)c1)NC1CCN(Cc2ccccc2)CC1 | < 4.17 |  | 75 µM (≈ 30.6 µg/mL) |  |  | 220 ×10⁻⁶ cm/s |  |
